According to ChEMBL document CHEMBL4028912, “Novel Aryl Substituted Pyrazoles as Small Molecule Inhibitors of Cytochrome P450 CYP121A1: Synthesis and Antimycobacterial Evaluation” (J Med Chem, 2017):
Converted amounts (≈) assume the structure as drawn. The source made the active and inactive calls. No cut-off for these calls is given here.

Assays:
[1] = Binding affinity to Mycobacterium tuberculosis CYP121A1 expressed in Escherichia coli TG1 (DE3) by UV-visible scanning spectrophotometric analysis
Outline: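 Purified CYP121A1 (typically 3–5 μM) in 100 mM KPi, 200 mM KCl, pH 7.85, 0.004% Triton X-100, at 28 °C. Ligand added stepwise from DMSO stocks until no further spectral change. ΔAmax (peak minus trough of difference spectra) was plotted against [ligand] and fitted to a hyperbolic or Hill equation. Triplicate titrations were run and Kd was averaged.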

[2] = system: Mycobacterium tuberculosis; test: Binding affinity to Mycobacterium tuberculosis CYP121A1 expressed in Escherichia coli TG1 (DE3) assessed as Soret peak shift by UV-visible scanning spectrophotometric analysis
Outline: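 Purified CYP121A1 (typically 3–5 μM) titrated at 28 °C in 100 mM KPi, 200 mM KCl, pH 7.85, 0.004% Triton X-100. Ligand added stepwise from DMSO stocks until saturation. Spectra 250–800 nm were recorded. Soret shift was judged from the difference spectra, with a red shift taken as type II.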

[3] = system: Mycobacterium tuberculosis; test: Antimycobacterial activity against Mycobacterium tuberculosis H37Rv after 7 days by resazurin microtiter assay; format: functional; settings: 168 h
Outline: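 M. tuberculosis H37Rv grown in 7H9 with 10% OADC at 37 °C to mid-log (OD600 0.4–0.6). Inoculum adjusted to McFarland no. 1, diluted 1:20. Compounds from DMSO stocks, final 0.39–100 μg/mL; rifampicin 0.004–1 μg/mL as control. After 7 days at 37 °C, 0.01% resazurin added, read 24 h later by fluorescence (530/590 nm). MIC = lowest concentration giving 90% inhibition.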

Compound | Kd [1] | Activity [2] | MIC90 [3]
COc1ccc(-c2nn(-c3ccccc3)cc2Cn2cncn2)cc1 | 96.5 µM | 416 to 420 nm | 25 µg/mL (≈ 75.4 µM)
O=C(NCCn1ccnc1)c1cn(-c2ccccc2)nc1-c1ccccc1 | 394 µM | 416 to 418 nm | > 100 µg/mL
COc1ccc(-c2nn(-c3ccccc3)cc2Cn2ccnc2)cc1 | 11.4 µM | 416 to 421 nm | 25 µg/mL (≈ 75.7 µM)
c1ccc(-c2nn(-c3ccccc3)cc2Cn2cncn2)cc1 | 73.5 µM | 416 to 422 nm | 50 µg/mL (≈ 166 µM)
N#Cc1ccc(-c2nn(-c3ccccc3)cc2Cn2cncn2)cc1 |  | inactive | > 100 µg/mL
OC(Cn1cncn1)(Cn1cncn1)c1ccc(F)cc1F [FLUCONAZOLE] |  |  | > 100 µg/mL
Ic1ccc(-c2nn(-c3ccccc3)cc2Cn2cncn2)cc1 |  | inactive | 50 µg/mL (≈ 117 µM)
Clc1ccc(-c2nn(-c3ccccc3)cc2Cn2cncn2)cc1 | 83.8 µM | 416 to 421 nm | 25 µg/mL (≈ 74.4 µM)
N#Cc1ccc(-c2nn(-c3ccccc3)cc2Cn2ccnc2)cc1 | 45.9 µM | 416 to 418 nm | 100 µg/mL (≈ 307 µM)
O=C(NCCn1ccnc1)c1cn(-c2ccccc2)nc1-c1ccc(Cl)cc1 |  | inactive | > 100 µg/mL
O=C(NCCn1ccnc1)c1cn(-c2ccccc2)nc1-c1ccc(F)cc1 |  | inactive | > 100 µg/mL
Clc1ccccc1C(c1ccccc1)(c1ccccc1)n1ccnc1 [CLOTRIMAZOLE] |  |  | 20 µg/mL (≈ 58 µM)
Fc1ccc(-c2nn(-c3ccccc3)cc2Cn2cncn2)cc1 | 35.6 µM | 416 to 423 nm | 25 µg/mL (≈ 78.3 µM)
Fc1ccc(-c2nn(-c3ccccc3)cc2Cn2ccnc2)cc1 | 4.16 µM | 416 to 424 nm | 25 µg/mL (≈ 78.5 µM)
Cc1ccc(-c2nn(-c3ccccc3)cc2Cn2cncn2)cc1 | 187 µM | 416 to 418 nm | > 100 µg/mL
Cc1ccc(-c2nn(-c3ccccc3)cc2Cn2ccnc2)cc1 | 5.36 µM | 416 to 422 nm | 12.5 µg/mL (≈ 39.8 µM)
Clc1ccc(-c2nn(-c3ccccc3)cc2Cn2ccnc2)cc1 | 7.42 µM | 416 to 422 nm | 12.5 µg/mL (≈ 37.3 µM)
Ic1ccc(-c2nn(-c3ccccc3)cc2Cn2ccnc2)cc1 | 13.6 µM | 416 to 422 nm | 6.25 µg/mL (≈ 14.7 µM)
COc1ccc(-c2nn(-c3ccccc3)cc2C(=O)NCCn2ccnc2)cc1 | 314 µM | 416 to 418 nm | 100 µg/mL (≈ 258 µM)
Cc1ccc(-c2nn(-c3ccccc3)cc2C(=O)NCCn2ccnc2)cc1 | 290 µM | 416 to 418 nm | > 100 µg/mL
Brc1ccc(-c2nn(-c3ccccc3)cc2Cn2ccnc2)cc1 | 19.5 µM | 416 to 420 nm | 6.25 µg/mL (≈ 16.5 µM)
c1ccc(-c2nn(-c3ccccc3)cc2Cn2ccnc2)cc1 | 2.63 µM | 416 to 424 nm | 12.5 µg/mL (≈ 41.6 µM)
Brc1ccc(-c2nn(-c3ccccc3)cc2Cn2cncn2)cc1 | 193 µM | 416 to 418 nm | 25 µg/mL (≈ 65.7 µM)
